Five compounds from ChEMBL document CHEMBL3112470, “Design and synthesis of N₁-aryl-benzimidazoles 2-substituted as novel HIV-1 non-nucleoside reverse transcriptase inhibitors” (Bioorg Med Chem, 2014) can be followed below.

Active and inactive are the calls of the source. The rule behind the calls is not given here.

The target in data set [1] is Human immunodeficiency virus type 1 reverse transcriptase (Human immunodeficiency virus 1, UniProt Q72547). Description: Inhibition of GST-tagged recombinant wild type HIV-1 reverse transcriptase p66/p51 RNA-dependent DNA polymerase activity expressed in Escherichia coli JM109 using dTTP as substrate after 40 mins by spectrofluorometric analysis.
Data set [2] can be described thus: Cytotoxicity against human MT4 cells assessed as cell viability. In kind it is cell-based. In outline:
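Uninfected MT-4 cells run in parallel with the antiviral assay. CC50 = concentration reducing MT-4 cell viability by 50%.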

In data set [3] the test system is Human immunodeficiency virus 2. Description: Antiviral activity against HIV-2 ROD. The data set is classed as functional, organism-based. The following applies: ISOLATE ROD.
For data set [4], the system named is Human immunodeficiency virus 1. Description: Antiviral activity against NNRTI-resistant HIV-1 RES056 harboring reverse transcriptase K103N/Y181C double mutant. The data set is classed as functional, organism-based. In outline:
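MT-4 cells were infected with virus at about 100 times the CCID50 per ml of cell suspension and mixed with serial compound dilutions. They were incubated 5 days at 37 °C, then viable cells were counted. EC50 is the concentration that reduces virus-induced cytopathic effect by 50%. Cytotoxicity was measured in parallel in MT-4 cells.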

Data set [5] has as its system Human immunodeficiency virus 1. Nature of the data set: Antiviral activity against HIV-1 3B infected in human MT4 cells assessed as inhibition of virus-induced cytopathic effect after 5 days. The data set is classed as functional, organism-based. The note with it: Human immunodeficiency virus 1, 3B, MT4, 120 h. In outline:
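MT-4 cells infected with HIV-1 IIIB at ~100 times the CCID50 per ml, mixed 1:1 with serial compound dilutions, incubated at 37 °C for 5 days. Viable cell number then determined. EC50 = concentration reducing virus-induced cytopathicity by 50%.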

Data set [6] is described as follows: Selectivity index, ratio of CC50 for human MT4 cells to EC50 for HIV-1 3B. The following applies: read-out: Ratio CC50/EC50. The data set is classed as toxicity, cell-based. Put shortly: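 Calculated as CC50/EC50, both from MT-4 cells: CC50 from the parallel viability assay, EC50 from the 5-day HIV-1 IIIB cytopathicity assay.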

On to `Cc1cc(C)cc(Cn2c(SCC(=O)Nc3ccccc3Br)nc3ccc(Cl)cc32)c1`, for which the IC50 in data set [1] was > 233 µM. In addition, the CC50 in data set [2] came to 174 µM. The result in data set [3] and in data set [4] was inactive. Besides, the EC50 in data set [5] came to 32.5 µM. In addition, the selectivity ratio in data set [6] was 5.
Take `Cc1cc(C)cc(S(=O)(=O)n2c(SCC(=O)Nc3ccccc3Cl)nc3ccc(Cl)cc32)c1`: the IC50 in data set [1] was 18.6 µM. Further, in data set [2], the CC50 amounted to 99.3 µM. For the same compound, the result in data set [3] and in data set [4] was inactive. For the same compound, the EC50 in data set [5] amounted to 1.77 µM. The selectivity ratio in data set [6] was determined as 56.
`COC(=O)c1ccc(NC(=O)CSc2nc3ccc(Cl)cc3n2Cc2cc(C)cc(C)c2)c(Cl)c1`: the IC50 in data set [1] was > 227 µM. Also, in data set [2], the CC50 was 105 µM. In addition, the outcome in data set [3] and in data set [4] was inactive. For the same compound, in data set [5], the EC50 was > 105 µM. In data set [6], the selectivity ratio is < 1.
Consider `Cc1cc(C)cc(Cn2c(SCC(=O)Nc3ccccc3Cl)nc3ccccc32)c1`, for which, in data set [1], the IC50 came to 42.1 µM. The CC50 in data set [2] was determined as 111 µM. The outcome in data set [3] and in data set [4] was inactive. Further, in data set [5], the EC50 is 1.12 µM. In addition, the selectivity ratio in data set [6] was found to be 99.
Consider `Cc1cc(C)cc(Cn2c(SCC(=O)Nc3ccc(C)cc3Cl)nc3ccc(Cl)cc32)c1`, for which the IC50 in data set [1] was > 248 µM. Further, in data set [2], the CC50 came out at 79.3 µM. Also, the outcome in data set [3] and in data set [4] was inactive. Further, the EC50 in data set [5] was > 79.3 µM. The selectivity ratio in data set [6] was < 1.

As a reminder, the IC50 is the point on the concentration scale where inhibition reaches its midpoint. One may read the CC50 as the concentration giving 50% cytotoxicity. As a reminder, the EC50 is the concentration that produces a half-maximal response.
